Laboratory results as given in ChEMBL document CHEMBL4619772 (J Med Chem, 2020).
pEC50, pIC50: −log10 of the molar value.

Columns and labels:
[1] = test system: A549; test: Inhibition of pseudotyped HIV/EBOV GP infected in human A549 cells assessed as reduction in virus entry at 12.5 uM measured after 48 hrs by luciferase reporter gene assay relative to control; assay type: cell-based; conditions: Ebolavirus
Outline: (§1)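 Low-passage A549 cells are infected with HIV-based pseudovirions carrying EBOV or MARV GP and a luciferase reporter, with or without compound at 12.5 μM. […] Toremifene is the positive control.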

[2] = test system: A549; test: Inhibition of pseudotyped HIV/MARV GP infected in human A549 cells assessed as reduction in virus entry at 12.5 uM measured after 48 hrs by luciferase reporter gene assay relative to control; assay type: cell-based; conditions: Marburgvirus; outline: as §1
[3] = Inhibition of pseudotyped HIV/EBOV GP infected in human A549 cells assessed as reduction in virus entry measured after 48 hrs by luciferase reporter gene assay; assay type: cell-based, Ebolavirus; conditions: Orthoebolavirus, A549, 48 h
[4] = Metabolic stability in Fischer F344 rat liver microsomes assessed as parent compound remaining after 60 mins in presence of NADPH by HPLC analysis; assay type: ADME, Microsome; conditions: read-out: Stability
Outline: (§2)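 Stability is reported as % of compound remaining after 60 min incubation in plasma or liver microsomes, relative to t0.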

[5] = Inhibition of pseudotyped HIV/MARV GP infected in human A549 cells assessed as reduction in virus entry measured after 48 hrs by luciferase reporter gene assay; assay type: cell-based, Marburgvirus; conditions: Orthomarburgvirus, A549, 48 h
[6] = Metabolic stability in human pooled plasma assessed as parent compound remaining at 20 uM after 60 mins by HPLC analysis; assay type: ADME, cell-free; conditions: read-out: Stability; outline: as §2
[7] = target: Cytochrome P450 3A4 (Homo sapiens, UniProt P08684); test: Inhibition of recombinant human CYP3A4 expressed in baculovirus infected insect cell microsomes using vivid DBOMF as substrate preincubated for 10 mins followed by substrate addition and measured after 25 mins in presence of […] by fluorescence assay; assay type: ADME
Sequence of Cytochrome P450 3A4 (P08684 whole entry): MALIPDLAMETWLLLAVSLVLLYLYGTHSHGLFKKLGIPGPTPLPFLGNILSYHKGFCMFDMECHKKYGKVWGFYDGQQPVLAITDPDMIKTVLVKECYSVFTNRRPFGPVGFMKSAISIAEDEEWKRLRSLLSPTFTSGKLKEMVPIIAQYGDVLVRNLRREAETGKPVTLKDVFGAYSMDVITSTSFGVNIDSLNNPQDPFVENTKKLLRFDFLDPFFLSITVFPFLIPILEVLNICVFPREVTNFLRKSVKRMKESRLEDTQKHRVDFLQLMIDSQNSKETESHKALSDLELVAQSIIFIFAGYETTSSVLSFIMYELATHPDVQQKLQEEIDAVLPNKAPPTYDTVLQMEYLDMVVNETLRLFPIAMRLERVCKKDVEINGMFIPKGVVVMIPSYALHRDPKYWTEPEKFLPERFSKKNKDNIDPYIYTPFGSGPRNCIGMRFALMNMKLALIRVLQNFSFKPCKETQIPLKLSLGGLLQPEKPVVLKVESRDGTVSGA
Outline: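 CYP3A4 inhibition IC50 is determined with 10 μM quinidine as positive inhibitor control, from three replicates; errors are estimated <10%.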

[8] = Metabolic stability in human liver microsomes assessed as parent compound remaining after 60 mins in presence of NADPH by HPLC analysis; assay type: ADME, Microsome; conditions: read-out: Stability; outline: as §2
[9] = Selectivity index, ratio of CC50 for human HeLa cells to EC50 for Ebola virus 1976 Mayinga in human HeLa cells; assay type: toxicity, cell-based; conditions: read-out: Ratio CC50/EC50
[10] = target: Cytochrome P450 2C9 (Homo sapiens, UniProt P11712); test: Inhibition of recombinant human CYP2C9 expressed in baculovirus infected insect cell microsomes using vivid BOMF as substrate preincubated for 10 mins followed by substrate addition and measured after 25 mins in presence of […] by fluorescence assay; assay type: ADME
Sequence of Cytochrome P450 2C9 (P11712 whole entry): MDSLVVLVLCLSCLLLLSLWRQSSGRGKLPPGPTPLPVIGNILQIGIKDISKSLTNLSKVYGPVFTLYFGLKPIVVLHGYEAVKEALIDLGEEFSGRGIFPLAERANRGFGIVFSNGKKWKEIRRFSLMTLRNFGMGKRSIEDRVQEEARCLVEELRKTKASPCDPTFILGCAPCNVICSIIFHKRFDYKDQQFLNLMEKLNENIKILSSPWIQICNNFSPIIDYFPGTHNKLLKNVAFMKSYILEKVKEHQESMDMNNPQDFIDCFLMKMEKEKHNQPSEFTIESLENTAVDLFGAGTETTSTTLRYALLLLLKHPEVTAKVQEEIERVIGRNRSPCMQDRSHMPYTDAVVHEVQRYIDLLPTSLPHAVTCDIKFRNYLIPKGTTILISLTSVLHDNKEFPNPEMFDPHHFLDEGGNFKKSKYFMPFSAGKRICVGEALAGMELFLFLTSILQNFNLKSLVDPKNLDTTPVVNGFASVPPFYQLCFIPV
Outline: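 CYP2C9 inhibition IC50 is determined with 30 μM sulfaphenazole as positive inhibitor control, from three replicates; errors are estimated <10%.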

[11] = Metabolic stability in Sprague-Dawley rat pooled plasma assessed as parent compound remaining at 20 uM after 60 mins by HPLC analysis; assay type: ADME, cell-free; conditions: read-out: Stability; outline: as §2
[12] = Selectivity index, ratio of CC50 for human A549 cells to EC50 for HIV/EBOV-GP infected in human A549 cells; assay type: toxicity, cell-based; conditions: read-out: Ratio CC50/EC50
Outline: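 Ratio CC50/EC50. CC50 is A549 cytotoxicity by CellTiter 96 aqueous nonradioactive cell proliferation assay.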

[13] = test system: Marburgvirus; test: Antiviral activity against Marburg virus Lake Victoria, 2005 Angola infected in human HeLa cells pretreated for 1 hr followed by virus infection measured after 24 hrs by Hoechst staining-based immunofluorescence assay; assay type: functional, organism-based, Lake Victoria marburgvirus; conditions: Orthomarburgvirus, Angola2005, HeLa
[14] = test system: Zaire ebolavirus; test: Antiviral activity against Ebola virus 1976 Mayinga infected in human HeLa cells pretreated for 1 hr followed by virus infection measured after 24 hrs by Hoechst staining-based immunofluorescence assay; assay type: functional, organism-based

Structure (SMILES) | inhibition [1] | inhibition [2] | pEC50 [3] | pEC50 [5] | selectivity ratio [12] | also measured
COC(=O)c1ccc(NC(=O)c2cccc(CN3CCCCC3)c2)cc1 | 13% | 5.9% | – | – | – | –
CC(c1ccc(C(=O)N2CCc3cc(C(C)(C)C)ccc32)cc1)N1CCCCC1 (configuration not stated) | 99.8% | 98.1% | 5.69 | 5.51 | 9 | remaining at 1 h [4]: 27%; remaining at 1 h, 20 µM [6]: 94%; pIC50 [7]: 4.62; remaining at 1 h [8]: 46%; selectivity ratio [9]: 19; pIC50 [10]: 5.10; remaining at 1 h, 20 µM [11]: 62%; pEC50 [13]: 5.47
O=C(c1ccc(CN2CCCCC2)cc1)N1CCc2ccc(F)cc21 | 20.1% | 13.5% | – | – | – | –
COC(=O)c1ccc(NC(=O)c2ccc(C(=O)N3CCCCC3)cc2)cc1 | 12.9% | 0% | – | – | – | –
O=C(Nc1ccc(N2CCC(F)(F)CC2)cc1)c1ccc(CN2CCCCC2)cc1 | 99.7% | 88.8% | 6.09 | 5.73 | 69 | –
O=C(O)c1ccc(NC(=O)c2ccc(CN3CCCCC3)cc2)cc1 | 3.12% | 10.3% | – | – | – | –
CC(C)c1ccc(NC(=O)c2ccc(CN3CCCCC3)cc2)cc1 | 93.1% | 67.5% | 5.54 | 5.68 | 10 | –
COC(=O)c1ccc2c(c1)CCN2C(=O)c1ccc(CN2CCCCC2)s1 | 38.9% | 0% | – | – | – | –
COC(=O)c1ccc2c(c1)CCN2C(=O)c1ccc(CN2CCCCC2)cc1 | 41.7% | 51.2% | – | – | – | –
O=C(Nc1cccc(C(F)(F)F)c1)c1ccc(CN2CCCCC2)cc1 | 82.2% | 57.5% | 5.53 | 5.85 | 15 | –
N#CC(c1ccc(NC(=O)c2ccc(CN3CCCCC3)cc2)cc1)C1CCCC1 (configuration not stated) | 96.8% | 94% | 6.14 | 5.79 | 99 | –
COC(=O)c1ccc(NC(=O)c2ccc(CN3CCN(C)CC3)cc2)cc1 | 29.4% | 30.3% | – | – | – | –
O=C(Nc1ccc(C(F)(F)F)cc1)c1ccc(CN2CCCCC2)cc1 | 89.9% | 79.3% | 5.41 | 5.24 | 9 | –
O=C(NCCC1CCCCC1)c1ccc(CN2CCCCC2)cc1 | 90.9% | 27.3% | 5.63 | 5.11 | 25 | –
O=C(c1ccc(CN2CCCCC2)cc1)n1ccc2ccc(C(F)(F)F)cc21 | 0% | 0% | – | – | – | –
O=C(c1ccc(CN2CCCCC2)cc1)N1CCc2ccc(C(F)(F)F)cc21 | 83.7% | 59.2% | 5.77 | 5.84 | 38 | remaining at 1 h [4]: 0%; remaining at 1 h, 20 µM [6]: 85%; pEC50 [14]: 5.49; remaining at 1 h [8]: 31%; selectivity ratio [9]: 39; remaining at 1 h, 20 µM [11]: 0%; pEC50 [13]: 5.09
O=C(c1ccc(CN2CCCCC2)cc1)N1CC2(CC2)c2ccccc21 | 74.5% | 34.4% | – | – | – | –
CS(=O)(=O)Nc1ccc(NC(=O)c2ccc(CN3CCCCC3)cc2)cc1 | 3.91% | 6.81% | – | – | – | –
CC(c1ccc(C(=O)Nc2ccc(C3CCCCC3)cc2)cc1)N1CCCCC1 (configuration not stated) | 99.3% | 88.9% | 6.48 | 6.07 | 390 | remaining at 1 h [4]: 24%; remaining at 1 h, 20 µM [6]: 88%; pEC50 [14]: 5.74; remaining at 1 h [8]: 31%; selectivity ratio [9]: 54; remaining at 1 h, 20 µM [11]: 82%; pEC50 [13]: 5.25
O=C(Nc1ccc(C2CCCCC2)cc1)c1ccc(CN2CCCCC2)cc1 | 98.1% | 73.4% | 6.00 | 6.02 | 101 | –
O=C(Nc1ccc(C23CC4CC(CC(C4)C2)C3)cc1)c1ccc(CN2CCCCC2)cc1 | 99.4% | 99% | 7.46 | 6.42 | 231 | remaining at 1 h [4]: 71%; remaining at 1 h, 20 µM [6]: 100%; pIC50 [7]: < 4.00; pEC50 [14]: 6.96; remaining at 1 h [8]: 75%; selectivity ratio [9]: 202; pIC50 [10]: < 4.00; remaining at 1 h, 20 µM [11]: 96%; pEC50 [13]: 5.91
CN(C)CCOc1ccc(/C(=C(/CCCl)c2ccccc2)c2ccccc2)cc1 [TOREMIFENE] | – | – | 7.05 | – | – | pEC50 [14]: 6.17; pEC50 [13]: 5.49

Structure (SMILES) | inhibition [1] | inhibition [2] | pEC50 [3] | pEC50 [5] | selectivity ratio [12] | also measured
O=C(NCC1CCC(F)(F)CC1)c1ccc(CN2CCCCC2)cc1 | 42.9% | 23% | – | – | – | –
CC(c1ccc(C(=O)NCCOC2CCCCC2)cc1)N1CCCCC1 (configuration not stated) | 52.4% | 42.5% | – | – | – | –
O=C(Nc1ccc(Cl)c(C(F)(F)F)c1)c1ccc(CN2CCCCC2)cc1 | 99.6% | 98.2% | 5.82 | 5.91 | 7 | –
O=C(Nc1ccc(C(F)(F)F)c(Cl)c1)c1ccc(CN2CCCCC2)cc1 | 99.7% | 98.5% | 5.63 | 5.69 | 9 | –
O=C(Nc1ccc(C2CC2)cc1)c1ccc(CN2CCCCC2)cc1 | 74.3% | 66.2% | 5.34 | 5.58 | 22 | –
COC(=O)c1ccc2c(c1)CCCN2C(=O)c1ccc(CN2CCCCC2)cc1 | 25.1% | 0% | – | – | – | –
CC(c1ccc(C(=O)NCC2COC3(CCCCC3)O2)cc1)N1CCCCC1 (configuration not stated) | 56% | 37.2% | – | – | – | –
CNS(=O)(=O)c1ccc(NC(=O)c2ccc(CN3CCCCC3)cc2)cc1 | 0% | 3.3% | – | – | – | –
O=C(c1ccc(CN2CCCCC2)cc1)N1CCc2ccc(Cl)cc21 | 81.5% | 42.4% | 5.65 | 5.64 | 14 | –
CS(=O)(=O)c1ccc(NC(=O)c2ccc(CN3CCCCC3)cc2)cc1 | 0% | 17.4% | – | – | – | –
O=C(c1ccc(CN2CCCCC2)cc1)N1CCc2cc(C(F)(F)F)ccc21 | 56.4% | 49.6% | – | – | – | –
COC(=O)c1ccc(NC(=O)c2ccc(CN3CCCCC3)s2)cc1 | 33.8% | 27.2% | – | – | – | –
N#Cc1ccc(NC(=O)c2ccc(CN3CCCCC3)cc2)cc1 | 0% | 12.4% | – | – | – | –
O=C(Nc1ccc(C2CCCCC2)cc1)c1ccc(CN2CCCCC2)c(F)c1 | 96.1% | 71% | 6.42 | 5.88 | 382 | remaining at 1 h [4]: 23%; remaining at 1 h, 20 µM [6]: 87%; pEC50 [14]: 5.98; remaining at 1 h [8]: 28%; selectivity ratio [9]: 128; remaining at 1 h, 20 µM [11]: 86%; pEC50 [13]: 4.78
O=C(Nc1ccc(C(F)(F)F)nc1)c1ccc(CN2CCCCC2)cc1 | 5.4% | 9.4% | – | – | – | –
O=C(Nc1ccc(C(F)(F)F)cc1)c1ccc(CN2CCCCC2)s1 | 80.2% | 70% | 5.25 | 5.44 | 9 | –
CC1(C)CN(C(=O)c2ccc(CN3CCCCC3)cc2)c2ccccc21 | 87.3% | 21.4% | 5.65 | 5.54 | 33 | –
COC(=O)c1cccc(NC(=O)c2ccc(CN3CCCCC3)cc2)c1 | 0% | 0% | – | – | – | –
CC(c1ccc(C(=O)N2CC(C(C)(C)C)c3ccccc32)cc1)N1CCCCC1 (configuration not stated) | 99.9% | 92.8% | 6.80 | 5.50 | 224 | remaining at 1 h [4]: 0%; remaining at 1 h, 20 µM [6]: 88%; pEC50 [14]: 6.06; remaining at 1 h [8]: 2%; selectivity ratio [9]: 137; remaining at 1 h, 20 µM [11]: 2%; pEC50 [13]: 5.20
CC(c1ccc(C(=O)N2CCc3ccc(C(F)(F)F)cc32)cc1)N1CCCCC1 (configuration not stated) | 95.6% | 76.9% | 5.81 | 5.76 | 21 | –
COC(=O)c1ccc(NC(=O)c2ccc(CN3CCOCC3)cc2)cc1 | 57.2% | 68.8% | – | – | – | –
